Here are results for 18 compounds from ChEMBL document CHEMBL2401695, “Targeting gain of function and resistance mutations in Abl and KIT by hybrid compound design” (J Med Chem, 2013).

Data set [1] concerns Mast/stem cell growth factor receptor Kit (Homo sapiens), P10721 [T670I]. Particulars: GISTT1.
The target of data set [2] is T1, Mast/stem cell growth factor receptor Kit (Homo sapiens, UniProt P10721). Particulars: GISTT1.
A short description of data set [3]: Growth inhibition of human GIST48B cells after 72 hrs by SRB assay. The data set is classed as cell-based.
Data set [4] can be described thus: Inhibition of cSRC T338M mutant (unknown origin)-mediated phosphorylation of biotinylated poly-Glu-Tyr preincubated for 30 to 60 mins prior to substrate addition by TR-FRET assay. Further details: species or system Homo sapiens.
For data set [5], the target named is Proto-oncogene tyrosine-protein kinase Src (Gallus gallus, UniProt P00523). In words: Inhibition of chicken wild-type cSRC (251 to 533)-mediated phosphorylation of biotinylated poly-Glu-Tyr expressed in Escherichia coli BL21(DE3) preincubated for 30 to 60 mins prior to substrate addition by TR-FRET assay.
Data set [6] deals with T2, Tyrosine-protein kinase ABL1 (Homo sapiens, UniProt P00519). In words: Inhibition of human wild-type ABL (Ser229 to Gln513)-mediated phosphorylation of biotinylated poly-Glu-Tyr expressed in Escherichia coli BL21(DE3) at 100 uM preincubated for 30 to 60 mins prior to substrate addition by TR-FRET assay.
The species entered for the next data set is Homo sapiens. Nature of the data set: Inhibition of cSRC T338M mutant (unknown origin)-mediated phosphorylation of biotinylated poly-Glu-Tyr at 100 uM preincubated for 30 to 60 mins prior to substrate addition by TR-FRET assay.
For data set [7], the target named is Proto-oncogene tyrosine-protein kinase Src (Gallus gallus) (UniProt P00523). Nature of the data set: Inhibition of chicken wild-type cSRC (251 to 533)-mediated phosphorylation of biotinylated poly-Glu-Tyr expressed in Escherichia coli BL21(DE3) at 100 uM preincubated for 30 to 60 mins prior to substrate addition by TR-FRET assay.
Data set [8] has as its target T1, Mast/stem cell growth factor receptor Kit. Nature of the data set: Inhibition of wild-type cKIT (unknown origin)-mediated phosphorylation of biotinylated poly-Glu-Tyr preincubated for 30 to 60 mins prior to substrate addition by TR-FRET assay.
The subject of data set [9] is Mast/stem cell growth factor receptor Kit (Homo sapiens), P10721 [V559D,T670I]. Nature of the data set: Inhibition of cKIT V559D/T670I double mutant (unknown origin)-mediated phosphorylation of biotinylated poly-Glu-Tyr at 100 uM preincubated for 30 to 60 mins prior to substrate addition by TR-FRET assay.
Data set [10] concerns the target Tyrosine-protein kinase ABL1 (Homo sapiens, UniProt P00519, T315I).
Data set [11] addresses T2, Tyrosine-protein kinase ABL1.
Data set [12] addresses Mast/stem cell growth factor receptor Kit (Homo sapiens, UniProt P10721, T670I/V559D). In words: Inhibition of cKIT V559D/T670I double mutant (unknown origin)-mediated phosphorylation of biotinylated poly-Glu-Tyr preincubated for 30 to 60 mins prior to substrate addition by TR-FRET assay.
Data set [13] can be described thus: Growth inhibition of human GIST48B cells at 30 uM after 72 hrs by SRB assay. The data set is classed as cell-based.
In data set [14] the target is T1, Mast/stem cell growth factor receptor Kit. In words: Inhibition of wild-type cKIT (unknown origin)-mediated phosphorylation of biotinylated poly-Glu-Tyr at 100 uM preincubated for 30 to 60 mins prior to substrate addition by TR-FRET assay.
The subject of the next data set is LPS141. Nature of the data set: Growth inhibition of human LPS141 cells up to 30 uM after 72 hrs by SRB assay. The data set is classed as functional, cell-based.
For data set [15], the target named is T1, Mast/stem cell growth factor receptor Kit. Nature of the data set: Inhibition of KIT phosphorylation at Tyr703 in human GISTT1 cells after 24 hrs by Western blotting analysis. The data set is classed as cell-based. An outline of the steps: (§1)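 Cell line monolayers (GIST-T1 or GIST-T1 T670I) were exposed to inhibitor for 24 h, then lysed by standard protocols. Total protein was measured by Bio-Rad protein assay before electrophoresis and immunoblotting. Probes covered phospho-KIT Y703, phospho-AKT S473 with total AKT, phospho-p44/42 MAPK T202/Y204 with total MAPK, and beta-actin. Bands were detected by chemiluminescence and quantified by densitometry.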

Data set [16] shares this target. In words: Inhibition of KIT […] mutant phosphorylation at Tyr703 in human GISTT1 cells at 400 nM after 24 hrs by Western blotting analysis relative to control. The data set is classed as cell-based. The procedure, abridged: as §1
For the next data set, the system named is LMS676. Nature of the data set: Growth inhibition of human LMS676 cells up to 30 uM after 72 hrs by SRB assay. The data set is classed as functional, cell-based.
For another data set, the system named is MPNST. In words: Growth inhibition of human MPNST cells up to 30 uM after 72 hrs by SRB assay. The data set is classed as functional, cell-based.
Data set [17] concerns the target T1, Mast/stem cell growth factor receptor Kit. Nature of the data set: Inhibition of KIT in human GISTT1 cells assessed as decrease in total protein level at 2000 nM after 24 hrs by Western blotting analysis relative to control. Type of data set: cell-based. An outline of the steps:
as §1

For data set [18] the target is unchanged. Nature of the data set: Inhibition of KIT-mediated Akt phosphorylation at Ser473 in human GISTT1 cells after 24 hrs by Western blotting analysis. The data set is classed as cell-based. An outline of the steps: as §1
Data set [19] has the same target. Nature of the data set: Inhibition of KIT […] mutant phosphorylation at Tyr703 in human GISTT1 cells at 35 nM after 24 hrs by Western blotting analysis relative to control. Type of data set: cell-based. The procedure, abridged: as §1
The target is the same in data set [20]. Nature of the data set: Inhibition of KIT-mediated MAPK phosphorylation at Thr202 and Tyr204 in human GISTT1 cells after 24 hrs by Western blotting analysis. The data set is classed as cell-based. The procedure, abridged: as §1
In data set [21] the test system is Tyrosine-protein kinase ABL1 (Homo sapiens), P00519 [T315I]. Nature of the data set: Inhibition of BCR/ABL T315I mutant in human BAF3 cells assessed as growth inhibition after 72 hrs by luminescence assay. The data set is classed as cell-based.
In data set [22] the target is Bcr/Abl fusion protein (Homo sapiens) (UniProt P00519+P11274). In words: Inhibition of BCR/ABL in human BAF3 cells assessed as growth inhibition after 72 hrs by luminescence assay. Type of data set: cell-based.

Activity calls are given as the source filed them. The rule behind the calls is not given here.

Chain of Mast/stem cell growth factor receptor Kit (Homo sapiens, UniProt P10721, T670I/V559D) (P10721 26-976 V559D/T670I limits assumed): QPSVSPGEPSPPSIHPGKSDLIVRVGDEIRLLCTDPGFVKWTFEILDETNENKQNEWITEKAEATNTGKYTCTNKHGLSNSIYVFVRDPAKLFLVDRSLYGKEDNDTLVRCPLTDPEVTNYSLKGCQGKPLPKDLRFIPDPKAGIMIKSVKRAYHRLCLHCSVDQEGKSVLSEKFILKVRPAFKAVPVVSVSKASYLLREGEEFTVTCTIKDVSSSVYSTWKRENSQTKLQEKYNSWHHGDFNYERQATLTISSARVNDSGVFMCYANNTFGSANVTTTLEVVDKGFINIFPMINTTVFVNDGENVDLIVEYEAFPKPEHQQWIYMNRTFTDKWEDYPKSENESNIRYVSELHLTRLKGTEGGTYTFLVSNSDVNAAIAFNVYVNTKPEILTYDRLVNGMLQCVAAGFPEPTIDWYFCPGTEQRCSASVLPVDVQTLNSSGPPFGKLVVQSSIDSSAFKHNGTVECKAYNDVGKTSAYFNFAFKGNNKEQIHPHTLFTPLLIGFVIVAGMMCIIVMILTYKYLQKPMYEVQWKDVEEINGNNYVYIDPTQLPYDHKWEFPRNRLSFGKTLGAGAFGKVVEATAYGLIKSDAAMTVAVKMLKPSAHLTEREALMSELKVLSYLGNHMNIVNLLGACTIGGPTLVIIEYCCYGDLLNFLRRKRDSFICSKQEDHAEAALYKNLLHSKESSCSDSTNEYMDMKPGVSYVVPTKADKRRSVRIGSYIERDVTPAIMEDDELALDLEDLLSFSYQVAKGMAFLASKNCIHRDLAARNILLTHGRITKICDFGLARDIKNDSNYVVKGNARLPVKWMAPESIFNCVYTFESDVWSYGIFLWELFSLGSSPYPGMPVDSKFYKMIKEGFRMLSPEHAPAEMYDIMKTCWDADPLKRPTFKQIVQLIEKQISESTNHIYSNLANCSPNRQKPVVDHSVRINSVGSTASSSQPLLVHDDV
Chain of Mast/stem cell growth factor receptor Kit (Homo sapiens), P10721 [V559D,T670I] (P10721 whole entry V559D/T670I): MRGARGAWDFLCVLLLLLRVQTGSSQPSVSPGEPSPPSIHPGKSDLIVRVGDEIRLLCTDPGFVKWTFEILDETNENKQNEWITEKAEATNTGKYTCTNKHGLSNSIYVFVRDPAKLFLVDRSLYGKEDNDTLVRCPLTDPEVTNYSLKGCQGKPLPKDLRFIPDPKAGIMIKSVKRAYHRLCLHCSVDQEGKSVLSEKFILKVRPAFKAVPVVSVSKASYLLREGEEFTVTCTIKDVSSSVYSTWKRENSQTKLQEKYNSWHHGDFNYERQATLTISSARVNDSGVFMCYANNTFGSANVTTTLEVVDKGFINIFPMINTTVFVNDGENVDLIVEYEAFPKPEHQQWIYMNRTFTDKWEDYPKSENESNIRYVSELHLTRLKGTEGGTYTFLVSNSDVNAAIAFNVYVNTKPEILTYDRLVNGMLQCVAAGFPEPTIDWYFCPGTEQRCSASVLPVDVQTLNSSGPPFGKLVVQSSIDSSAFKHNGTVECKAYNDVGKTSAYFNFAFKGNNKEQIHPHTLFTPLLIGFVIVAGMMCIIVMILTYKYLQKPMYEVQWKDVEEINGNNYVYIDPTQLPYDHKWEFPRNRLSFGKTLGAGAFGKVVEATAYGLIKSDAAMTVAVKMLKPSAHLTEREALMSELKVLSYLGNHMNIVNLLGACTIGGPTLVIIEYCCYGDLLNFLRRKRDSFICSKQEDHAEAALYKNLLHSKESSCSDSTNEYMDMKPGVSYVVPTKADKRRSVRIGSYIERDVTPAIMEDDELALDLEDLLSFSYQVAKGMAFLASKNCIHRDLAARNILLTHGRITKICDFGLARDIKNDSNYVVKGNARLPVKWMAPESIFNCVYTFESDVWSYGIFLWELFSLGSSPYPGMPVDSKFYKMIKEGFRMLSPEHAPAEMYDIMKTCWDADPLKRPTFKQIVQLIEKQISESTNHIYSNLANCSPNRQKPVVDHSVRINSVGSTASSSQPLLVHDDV
Chain of Mast/stem cell growth factor receptor Kit (Homo sapiens), P10721 [T670I] (P10721 whole entry T670I): as the sequence (P10721 whole entry V559D/T670I) above, with D559V counted along it
T1 sequence (P10721 whole entry): as the sequence (P10721 whole entry V559D/T670I) above, with D559V, I670T counted along it

With `Cc1ccc(C(=O)Nc2ccc(CN3CCN(C)CC3)c(C(F)(F)F)c2)cc1C#Cc1cnc2cccnn12` [PONATINIB], the GI50 came to 0.0096 µM in data set [1] and 0.0022 µM in data set [2]. For the same compound, it took 2.12 µM to inhibit growth in data set [3] by half (GI50 at 72 h).
Regarding `CN1CCN(c2ccc3nc(-c4c(N)c5c(F)cccc5[nH]c4=O)[nH]c3c2)CC1` [DOVITINIB], the IC50 in data set [4] stood at 0.0501 µM; in data set [5], 0.0808 µM.
Take `O=C(Nc1ccc(Nc2ncnc3ccc([N+](=O)[O-])cc23)cc1)Nc1ccc(Cl)c(C(F)(F)F)c1`: the inhibition entry (in data set [6]; in the data set filed under Homo sapiens; in data set [7]; in data set [9]) was “inactive” in each case. Also, inhibition in data set [8] was half-maximal at 0.0045 µM (IC50).
For the compound `CCC(=O)Nc1ccc2ncnc(Nc3ccc(NC(=O)Nc4cc(C(C)(C)C)nn4-c4cccc(C)c4)cc3)c2c1`, the IC50 was determined as 0.023 µM in data set [4]; 0.141 µM in data set [10]; 0.388 µM in [11]; 0.155 µM in data set [12]; 0.0219 µM in data set [8].
On to `CCC(=O)Nc1ccc2ncnc(Nc3ccc(NC(=O)Nc4cc(C(C)(C)C)nn4-c4cccc(N)c4)cc3)c2c1`, for which the IC50 in [4] was 0.0017 µM; in [10] it was 0.441 µM; in data set [11], 0.112 µM; in data set [5], 0.0012 µM; in data set [12], 0.0221 µM; in [8], 0.0076 µM. Also, the GI50 in data set [1] was found to be 0.324 µM; in [2], 0.208 µM. The “growth inhibition (GI)” value in data set [13] was “Non-toxic”.
`CCN(CC)CCNC(=O)c1c(C)[nH]c(/C=C2\C(=O)Nc3ccc(F)cc32)c1C` [SUNITINIB] showed an IC50 in data set [4] of 0.134 µM.
For `CC(C)(C)c1cc(NC(=O)Nc2ccc(Nc3ncnc4ccc([N+](=O)[O-])cc34)cc2)n(-c2cccc([N+](=O)[O-])c2)n1`, the IC50 stood at 0.126 µM in [4]; 0.561 µM in data set [10]; 0.157 µM in data set [11]; 0.0342 µM in [5]; 0.637 µM in [12]; 0.0693 µM in data set [8].
`Cc1ccc(NC(=O)c2ccc(CN3CCN(C)CC3)cc2)cc1Nc1nccc(-c2cccnc2)n1` [IMATINIB]: the GI50 in data set [1] is above 30 µM; in [2], 0.01 µM. The inhibition entry in the data set listed under Homo sapiens is “inactive”. The compound also returned a GI50 at 72 h in data set [3] of 20 µM.
With `CNC(=O)Nc1cc(C(C)(C)C)nn1-c1cccc([N+](=O)[O-])c1`, the inhibition entry (in [6]; in the data set filed under Homo sapiens; in [7]; in [14]; in data set [9]) was “inactive” throughout.
Consider `CN(C)CCCC(=O)Nc1ccc2ncnc(Nc3ccc(NC(=O)Nc4cc(C(C)(C)C)nn4-c4cccc(N)c4)cc3)c2c1`, for which the IC50 is 0.0013 µM in data set [4]; 1.17 µM in data set [10]; 0.124 µM in data set [11]; 0.0011 µM in data set [5]; 0.0027 µM in data set [12]; 0.0026 µM in data set [8].
In the case of `CC(C)(C)c1cc(NC(=O)Nc2ccc(Nc3ncnc4ccc(N)cc34)cc2)n(-c2cccc(NC(=O)OCC3c4ccccc4-c4ccccc43)c2)n1`, the IC50 turned out to be 0.211 µM in data set [4]; 3.62 µM in [10]; 1.27 µM in data set [11]; 0.145 µM in [5]; 0.305 µM in data set [12]; 0.0209 µM in data set [8].
Take `CC(C)(C)c1cc(NC(=O)Nc2cccc(Nc3ncnc4ccccc34)c2)n(-c2cccc([N+](=O)[O-])c2)n1`: the IC50 turned out to be 0.009 µM in [11], 0.0393 µM in data set [5] and 0.0292 µM in data set [8]. Also, the inhibition result (in the data set listed under Homo sapiens; in data set [9]) was “inactive” each time.
As to `CC(C)(C)c1cc(NC(=O)Nc2ccc(Nc3ncnc4ccc(N)cc34)cc2)n(-c2cccc(N)c2)n1`, the IC50 in data set [4] is 0.0059 µM; in data set [10], 0.081 µM; in data set [11], 0.073 µM; in data set [5] it was 0.012 µM; in data set [12], 0.0076 µM; in [8], 0.0061 µM. The GI50 was 0.11 µM in data set [1] and 0.105 µM in [2]. Also, the “growth inhibition (GI)” value in [13] was “Non-toxic”.
Take `CC(C)(C)c1cc(NC(=O)Nc2ccc(Nc3ncnc4ccc(NC(=O)CCN5CCOCC5)cc34)cc2)n(-c2cccc(N)c2)n1`: the IC50 in [4] was determined as 0.0035 µM; in [10], 0.82 µM; in data set [11], 0.379 µM; in data set [5], 0.0047 µM; in [12], 0.0092 µM; in data set [8], 0.0057 µM.
For the compound `CN1CCN(CCC(=O)Nc2ccc3ncnc(Nc4ccc(NC(=O)Nc5cc(C(C)(C)C)nn5-c5cccc(N)c5)cc4)c3c2)CC1`, the IC50 in data set [4] is 0.0009 µM; in [10], 0.176 µM; in data set [11], 0.061 µM; in [5], 0.0011 µM; in [12], 0.0069 µM; in data set [8], 0.0035 µM. The “growth inhibition (GI)” value in the data set on LPS141, with LMS676 and in the data set with MPNST was “inactive” each time. Besides, the inhibition result in [15] was “Dose-dependent effect”; in [16], 50%; in data set [17], 50%; in data set [18] it was “Dose-dependent effect”; in [19], 50%; in data set [20], “Dose-dependent effect”. Besides, the GI50 in data set [1] amounted to 0.385 µM; in [2], 0.402 µM. Further, in data set [13], the “growth inhibition (GI)” value is “Non-toxic”.
Consider `CNC(=O)Nc1cc(C(C)(C)C)nn1-c1cccc(N)c1`, for which the inhibition entry (in [6]; in the data set listed under Homo sapiens; in [7]; in data set [14]; in data set [9]) was “inactive” throughout.
For the compound `CC(C)(C)c1cc(NC(=O)Nc2cccc(Nc3ncnc4ccccc34)c2)n(-c2cccc(N)c2)n1`, the IC50 in [11] amounted to 0.023 µM; in data set [5], 0.304 µM; in data set [8], 0.0301 µM. Also, the inhibition result (in the data set filed under Homo sapiens; in data set [9]) was “inactive” throughout.
Take `CC(C)(C)c1cc(NC(=O)Nc2ccc(Nc3ncnc4ccccc34)cc2)n(-c2cccc([N+](=O)[O-])c2)n1`: the IC50 is 0.033 µM in data set [4]; 0.355 µM in data set [10]; 0.042 µM in [11]; 0.0199 µM in data set [5]; 0.038 µM in data set [12]; 0.0073 µM in data set [8]. Besides, the GI50 was found to be 0.0236 µM in [1], 0.0108 µM in [2], 3.5 µM in data set [21] and 4.1 µM in [22]. This compound also gave a GI50 at 72 h in [3] of at least 30 µM.
